Reference: ChEMBL document CHEMBL1828519, “Tricyclic thiazolopyrazole derivatives as metabotropic glutamate receptor 4 positive allosteric modulators” (J Med Chem, 2011)
≈ marks a conversion by molar mass, not a printed value.

Assays:
[1] = target: T1, Metabotropic glutamate receptor 4 (Homo sapiens, UniProt Q14833); assay: Positive allosteric modulation of human mGlu4 receptor expressed in BHK cells assessed as potentiation of glutamate-induced calcium mobilization after 1 hr by FLIPR assay; assay type: functional, cell-based
T1 sequence (Q14833 whole entry): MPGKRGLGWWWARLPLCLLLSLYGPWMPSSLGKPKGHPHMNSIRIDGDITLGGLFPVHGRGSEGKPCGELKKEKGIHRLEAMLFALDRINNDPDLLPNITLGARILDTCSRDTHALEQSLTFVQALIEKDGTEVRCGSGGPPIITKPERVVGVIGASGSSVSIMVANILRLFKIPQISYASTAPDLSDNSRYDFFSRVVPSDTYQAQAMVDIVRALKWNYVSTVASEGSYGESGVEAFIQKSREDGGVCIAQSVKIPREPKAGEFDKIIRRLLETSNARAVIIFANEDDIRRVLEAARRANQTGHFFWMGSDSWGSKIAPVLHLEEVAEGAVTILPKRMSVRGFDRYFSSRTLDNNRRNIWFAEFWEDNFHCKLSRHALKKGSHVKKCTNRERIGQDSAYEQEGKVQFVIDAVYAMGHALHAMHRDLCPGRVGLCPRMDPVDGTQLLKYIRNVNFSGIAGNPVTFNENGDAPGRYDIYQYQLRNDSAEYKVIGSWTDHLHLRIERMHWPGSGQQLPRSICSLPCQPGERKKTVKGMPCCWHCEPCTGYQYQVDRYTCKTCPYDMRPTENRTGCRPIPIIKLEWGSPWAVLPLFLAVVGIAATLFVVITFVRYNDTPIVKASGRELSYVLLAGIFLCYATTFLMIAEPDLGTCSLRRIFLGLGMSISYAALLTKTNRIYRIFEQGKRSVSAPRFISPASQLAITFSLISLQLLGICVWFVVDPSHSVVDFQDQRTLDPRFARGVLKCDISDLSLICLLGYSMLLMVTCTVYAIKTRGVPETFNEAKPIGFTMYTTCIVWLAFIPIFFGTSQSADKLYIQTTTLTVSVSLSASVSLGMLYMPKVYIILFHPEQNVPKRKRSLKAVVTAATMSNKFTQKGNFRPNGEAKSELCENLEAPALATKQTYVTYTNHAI
How it was run: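 Stable BHK line co-expressing human mGlu4 and murine Gα15, plated on poly-D-lysine 24 h ahead. Cells loaded 1 h at 37 °C, 5% CO2 with Calcium 3 dye in HBSS/20 mM HEPES pH 7.4, 0.1% BSA, 2.5 mM probenecid. Test agent added with an EC20 glutamate challenge. Peak fluorescence change read by FLIPR and fitted to the Hill equation. At least two independent runs in duplicate, means reported.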

[2] = Kinetic solubility of the compound at pH 7.4 at room temperature; assay type: physicochemical; settings: buffer, read-out: Kinetic_solubility
How it was run: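 Kinetic solubility measured from DMSO stock solutions at room temperature. Assay run at the pH named in each line.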

[3] = Apparent permeability of the compound by PAMPA assay; assay type: ADME
How it was run: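 Passive permeability measured in a PAMPA assay.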

[4] = target: T1, Metabotropic glutamate receptor 4; assay: Positive allosteric modulation of human mGlu4 receptor expressed in BHK cells assessed as potentiation of glutamate-induced response after 1 hr by FLIPR assay relative to glutamate; assay type: cell-based
How it was run: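 BHK cells stably co-expressing human mGlu4 and murine G-protein […], grown in DMEM at 37 °C, 5% CO₂. Cells seeded 24 h before assay, then loaded with Calcium 3 no-wash dye in HBSS/HEPES pH 7.4 with 0.1% BSA and 2.5 mM probenecid for 1 h at 37 °C. FLIPR calcium read after stimulation with EC₂₀ glutamate plus compound. Emax is percent of maximal glutamate response. Mean of ≥2 independent duplicate experiments.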

[5] = Plasma protein binding in rat; assay type: ADME, cell-free; settings: read-out: PPB (converted)
[6] = Plasma protein binding in human; assay type: ADME, cell-free; settings: read-out: PPB (converted)
[7] = Intrinsic clearance in human microsomes; assay type: ADME, Microsome
How it was run: (§1)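 Intrinsic clearance measured in rat and human liver microsomes. Hepatic blood flow references given as 20 mL/min for rat and 1.5 L/min for human.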

[8] = Intrinsic clearance in rat microsomes; assay type: ADME, Microsome; how it was run: as §1

SMILES | EC50 [1] [nM] | solubility kinetic [2] [µM] | Papp [3] [×10⁻⁶ cm/s] | Emax [4] [%] | further results
CCOc1cccc(Nc2nc3c(s2)CCCc2n[nH]cc2-3)n1 | 290 | < 0.1 | < 0.1 | 78 | 
c1cc(Nc2nc3c(s2)CCCc2n[nH]cc2-3)nc(N2CCCC2)c1 |  |  |  | 14 | 
CN(C)c1cccc(Nc2nc3c(s2)CCCc2[nH]ncc2-3)n1 | 340 | < 0.1 | < 0.1 |  | 
O=C(Nc1cc(Cl)cc(Cl)c1)[C@H]1CCCC[C@H]1C(=O)O | 750 |  |  | 120 | 
c1cnc(Nc2nc3c(s2)CCCc2[nH]ncc2-3)cn1 | > 10000 | 78 (≈ 22.2 µg/mL) | 3.8 |  | 
Cc1ccc(N2C(=O)c3ccccc3NC2C(C)c2ccccc2)cc1 (stereo not given) |  |  |  | 129 | 
Fc1cccc(Nc2nc3c(s2)CCCc2[nH]ncc2-3)n1 | 105 | 0.2 (≈ 0.0603 µg/mL) | 0.1 |  | 
c1cc(Nc2nc3c(s2)CCCc2[nH]ncc2-3)[nH]n1 | 3200 | 190 (≈ 51.7 µg/mL) | 25 |  | 
COc1ccnc(Nc2nc3c(s2)CCCc2[nH]ncc2-3)n1 | 100 | 0.6 (≈ 0.189 µg/mL) | 0.3 |  | 
Cc1n[nH]cc1-c1csc(Nc2ccccn2)n1 | 56 |  |  | 79 | 
Cc1cc(C)cc(-n2ncc3c(N4CCCC(C)C4)ncnc32)c1 (stereo not given) | 4600 |  |  | 100 | 
Cn1ccc(Nc2nc3c(s2)CCCc2[nH]ncc2-3)n1 | 3000 | 160 (≈ 45.8 µg/mL) | 19 |  | 
c1ccc(Nc2nc3c(s2)CCc2[nH]ncc2-3)cc1 | 2200 | < 0.1 | < 0.1 |  | 
Cc1nc2ccccc2nc1N/N=C/c1ccc(O)cc1 |  |  |  | 144 | 
Cc1cc(Nc2nc3c(s2)CCCc2n[nH]cc2-3)n[nH]1 |  |  |  | 39 | 
c1[nH]nc2c1-c1nc(NC3CCCCC3)sc1CCC2 | 1300 | < 0.1 | 2.8 | 150 | 
O=C(Nc1ccccc1)[C@]12C[C@H]1/C(=N\O)c1ccccc1O2 |  |  |  | 120 | 
Cc1ccc(Nc2nc3c(s2)CCCc2[nH]ncc2-3)nc1 | > 10000 | < 0.1 | 2.7 |  | 

SMILES | EC50 [1] [nM] | solubility kinetic [2] [µM] | Papp [3] [×10⁻⁶ cm/s] | Emax [4] [%] | further results
Clc1cccc(Nc2nc3c(s2)CCCc2[nH]ncc2-3)n1 | 1100 | 38 (≈ 12.1 µg/mL) | 15.4 |  | 
Cc1sc(Nc2ccccn2)nc1-c1cn[nH]c1 | 13 |  |  | 100 | 
Cc1[nH]ncc1-c1nc(Nc2ccccn2)sc1C | > 10000 |  |  | 19 | 
N#Cc1cccc(Nc2nc3c(s2)CCCc2[nH]ncc2-3)n1 | 4900 | < 0.1 | < 0.1 |  | 
c1cnc(Nc2nc3c(s2)CCc2[nH]ncc2-3)nc1 | 65 | 20 (≈ 5.41 µg/mL) | 3.4 |  | fraction unbound [5]: 0.105; fraction unbound [6]: 0.036; CL [7]: 4.4 L/min; CL [8]: 42 mL/min
Cc1cccc(Nc2nc3c(s2)CCc2[nH]ncc2-3)n1 | 910 | 2.9 (≈ 0.822 µg/mL) | 2 |  | CL [7]: 48 L/min; CL [8]: 400 mL/min
COc1cccc(Nc2nc3c(s2)CCCc2[nH]ncc2-3)n1 | 650 | 0.1 (≈ 0.0313 µg/mL) | 0.1 |  | 
Cc1cc(C)nc(Nc2nc3c(s2)CCc2[nH]ncc2-3)c1 | > 10000 | 0.1 (≈ 0.0297 µg/mL) | 1 |  | 
c1cncc(Nc2nc3c(s2)CCCc2[nH]ncc2-3)c1 | > 10000 | 3.8 (≈ 1.08 µg/mL) | 35 |  | 
Cc1cc(C)nc(Nc2nc3c(s2)CCCc2[nH]ncc2-3)c1 | > 10000 | 0.4 (≈ 0.125 µg/mL) | 1.2 |  | 
Cc1cccc(Nc2nc3c(s2)CCCc2[nH]ncc2-3)n1 | 140 | 110 (≈ 32.7 µg/mL) | 4.9 |  | 
COCCOc1cccc(Nc2nc3c(s2)CCCc2n[nH]cc2-3)n1 | 390 | 0.1 (≈ 0.0357 µg/mL) | 0.1 | 90 | 
Cc1cccnc1Nc1nc2c(s1)CCCc1[nH]ncc1-2 | 3400 | 0.2 (≈ 0.0595 µg/mL) | 8 |  | 
Cc1cc(Nc2nc3c(s2)CCCc2[nH]ncc2-3)[nH]n1 | 2400 | 10 (≈ 2.86 µg/mL) | 15 |  | 
Cc1ccnc(Nc2nc3c(s2)CCCc2[nH]ncc2-3)n1 | 51 | 0.6 (≈ 0.179 µg/mL) | 0.5 |  | 
Cc1cc(C)nc(Nc2nc3c(s2)CCCc2n[nH]cc2-3)c1 |  |  |  | 4 | 
Fc1ccc(Nc2nc3c(s2)CCCc2[nH]ncc2-3)nc1 | 750 | < 0.1 | 0.3 |  | 
c1cc(Nc2nc3c(s2)CCCc2[nH]ncc2-3)nc(N2CCCC2)c1 | > 10000 | < 0.1 | 0.1 |  | 

Further lines, with some results ahead:

EC50 [1] [nM] | solubility kinetic [2] [µM] | Papp [3] [×10⁻⁶ cm/s] | Emax [4] [%] | SMILES | further results
> 10000 | 1.9 (≈ 0.649 µg/mL) | 0.1 | 5 | COC(=O)c1cccc(Nc2nc3c(s2)CCCc2n[nH]cc2-3)n1 | 
1300 | 1.8 (≈ 0.512 µg/mL) | 41 | 150 | c1cc(Nc2nc3c(s2)CCCc2n[nH]cc2-3)ncn1 | 
 |  |  | 26 | c1cncc(Nc2nc3c(s2)CCCc2n[nH]cc2-3)c1 | 
 |  |  | 170 | Fc1ccc(Nc2nc3c(s2)CCCc2n[nH]cc2-3)nc1 | 
 |  |  | 11 | c1cncc(Nc2nc3c(s2)CCc2n[nH]cc2-3)c1 | 
 |  |  | 130 | Cn1ccc(Nc2nc3c(s2)CCCc2n[nH]cc2-3)n1 | 
 |  |  | 120 | Cc1cccc(Nc2nc3c(s2)CCc2n[nH]cc2-3)n1 | 
 |  |  | 160 | c1cnc(Nc2nc3c(s2)CCCc2n[nH]cc2-3)nc1 | 
 |  |  | 50 | N#Cc1cccc(Nc2nc3c(s2)CCCc2n[nH]cc2-3)n1 | 
 |  |  | 18 | c1cnc(Nc2nc3c(s2)CCCc2n[nH]cc2-3)cn1 | 
 |  |  | 28 | Cc1ccc(Nc2nc3c(s2)CCCc2n[nH]cc2-3)nc1 | 
 |  |  | 230 | COc1ccnc(Nc2nc3c(s2)CCCc2n[nH]cc2-3)n1 | 
> 10000 | 180 (≈ 48.5 µg/mL) | 2.5 |  | c1cc(Nc2nc3c(s2)CCc2[nH]ncc2-3)ccn1 | 
 |  |  | 170 | Fc1cccc(Nc2nc3c(s2)CCCc2n[nH]cc2-3)n1 | 
> 10000 | 17 (≈ 4.58 µg/mL) | 18.7 |  | c1cncc(Nc2nc3c(s2)CCc2[nH]ncc2-3)c1 | 
 |  |  | 140 | c1cc(Nc2nc3c(s2)CCCc2n[nH]cc2-3)n[nH]1 | 
 |  |  | 150 | CN(C)c1cccc(Nc2nc3c(s2)CCCc2n[nH]cc2-3)n1 | 

EC50 [1] [nM] | solubility kinetic [2] [µM] | Papp [3] [×10⁻⁶ cm/s] | Emax [4] [%] | SMILES | further results
 |  |  | 84 | Cc1cccnc1Nc1nc2c(s1)CCCc1n[nH]cc1-2 | 
600 | 0.9 (≈ 0.294 µg/mL) | 3.1 | 63 | CCNc1cccc(Nc2nc3c(s2)CCCc2n[nH]cc2-3)n1 | 
 |  |  | 100 | COc1cccc(Nc2nc3c(s2)CCCc2n[nH]cc2-3)n1 | 
 |  |  | 220 | Clc1cccc(Nc2nc3c(s2)CCCc2n[nH]cc2-3)n1 | 
 |  |  | 160 | c1ccc(Nc2nc3c(s2)CCc2n[nH]cc2-3)cc1 | 
 |  |  | 11 | Cc1cc(C)nc(Nc2nc3c(s2)CCc2n[nH]cc2-3)c1 | 
> 10000 | < 0.1 | 1.9 | 12 | Cc1ccc(Nc2nc3c(s2)CCc2n[nH]cc2-3)nc1 | 
> 10000 |  |  | 35 | c1csc(Nc2nc3c(s2)CCCc2n[nH]cc2-3)n1 | 
 |  |  | 10 | c1cc(Nc2nc3c(s2)CCc2n[nH]cc2-3)ccn1 | 
 |  |  | 200 | Cc1cccc(Nc2nc3c(s2)CCCc2n[nH]cc2-3)n1 | 
2700 | 30 (≈ 9.4 µg/mL) | 38.8 | 76 | OCc1cccc(Nc2nc3c(s2)CCCc2n[nH]cc2-3)n1 | 
> 10000 | 9 (≈ 2.55 µg/mL) | 12.4 | 11 | Cc1ccnc(Nc2nc3c(s2)CCc2n[nH]cc2-3)c1 | 
 |  |  | 150 | c1ccc(Nc2nc3c(s2)CCc2n[nH]cc2-3)nc1 | 
> 10000 | 21 (≈ 6.27 µg/mL) | 31 | 6.3 | Cc1ccc(Nc2nc3c(s2)CCCc2n[nH]cc2-3)nn1 | 
 |  |  | 180 | c1cnc(Nc2nc3c(s2)CCc2n[nH]cc2-3)nc1 | 
 |  |  | 210 | Cc1ccnc(Nc2nc3c(s2)CCCc2n[nH]cc2-3)n1 | 
 |  |  | 120 | c1ccc(Nc2nc3c(s2)CCCc2n[nH]cc2-3)nc1 | 
